The subject of data set [1] is Mus musculus. The experiment in a line: In vivo inhibition of pan Pim in SCID-bg mouse xenografted with human KMS-12-BM cells assessed as phosphorylation of BAD peptide at Serine 112 residue at 25 mg/kg, po qd measured at 12 hrs post dose relative to control. Type of data set: functional. The arrangement: scale not given: the % may be the effect or the level left. For orientation: Xenograft models place foreign cells or tissue in a host animal.

The nature of data set [2]: Aqueous solubility of the compound in PBS at pH 7.4 after 1 hr by LC/MS analysis. Type of data set: physicochemical. The procedure, abridged:
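The compound was dried down from DMSO and taken up in 1x PBS (pH 7.4) or FaSIF (pH 6.8). Samples were shaken 1 h, equilibrated at RT for 72 h, then centrifuged.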

Data set [3] deals with Mus musculus. The experiment in a line: In vivo inhibition of pan Pim in SCID-bg mouse xenografted with human KMS-12-BM cells assessed as phosphorylation of BAD peptide at Serine 112 residue at 50 mg/kg, po qd measured at 24 hrs post dose relative to control. Type of data set: functional. Also on record: scale not given: the % may be the effect or the level left.
Data set [4] can be described thus: Volume of distribution at steady state in dog at 0.3 mg/kg, iv. Type of data set: ADME, organism-based, Canis lupus familiaris. Particulars: in vivo, read-out: Vdss.
The test system of data set [5] is Mus musculus. In words: In vivo inhibition of pan Pim in SCID-bg mouse xenografted with human KMS-12-BM cells assessed as phosphorylation of BAD peptide at Serine 112 residue at 25 mg/kg, po qd measured at 8 hrs post dose relative to control. The arrangement: scale not given: the % may be the effect or the level left. Type of data set: functional.
Data set [6] has as its system Mus musculus. The experiment in a line: In vivo inhibition of pan Pim in SCID-bg mouse xenografted with human KMS-12-BM cells assessed as phosphorylation of BAD peptide at Serine 112 residue at 25 mg/kg, po qd measured at 1 hr post dose relative to control. Also on record: scale not given: the % may be the effect or the level left. Type of data set: functional.
For data set [7], the target named is T1, Mitogen-activated protein kinase kinase kinase 19 (Homo sapiens) (UniProt Q56UN5).
T1 sequence (whole entry): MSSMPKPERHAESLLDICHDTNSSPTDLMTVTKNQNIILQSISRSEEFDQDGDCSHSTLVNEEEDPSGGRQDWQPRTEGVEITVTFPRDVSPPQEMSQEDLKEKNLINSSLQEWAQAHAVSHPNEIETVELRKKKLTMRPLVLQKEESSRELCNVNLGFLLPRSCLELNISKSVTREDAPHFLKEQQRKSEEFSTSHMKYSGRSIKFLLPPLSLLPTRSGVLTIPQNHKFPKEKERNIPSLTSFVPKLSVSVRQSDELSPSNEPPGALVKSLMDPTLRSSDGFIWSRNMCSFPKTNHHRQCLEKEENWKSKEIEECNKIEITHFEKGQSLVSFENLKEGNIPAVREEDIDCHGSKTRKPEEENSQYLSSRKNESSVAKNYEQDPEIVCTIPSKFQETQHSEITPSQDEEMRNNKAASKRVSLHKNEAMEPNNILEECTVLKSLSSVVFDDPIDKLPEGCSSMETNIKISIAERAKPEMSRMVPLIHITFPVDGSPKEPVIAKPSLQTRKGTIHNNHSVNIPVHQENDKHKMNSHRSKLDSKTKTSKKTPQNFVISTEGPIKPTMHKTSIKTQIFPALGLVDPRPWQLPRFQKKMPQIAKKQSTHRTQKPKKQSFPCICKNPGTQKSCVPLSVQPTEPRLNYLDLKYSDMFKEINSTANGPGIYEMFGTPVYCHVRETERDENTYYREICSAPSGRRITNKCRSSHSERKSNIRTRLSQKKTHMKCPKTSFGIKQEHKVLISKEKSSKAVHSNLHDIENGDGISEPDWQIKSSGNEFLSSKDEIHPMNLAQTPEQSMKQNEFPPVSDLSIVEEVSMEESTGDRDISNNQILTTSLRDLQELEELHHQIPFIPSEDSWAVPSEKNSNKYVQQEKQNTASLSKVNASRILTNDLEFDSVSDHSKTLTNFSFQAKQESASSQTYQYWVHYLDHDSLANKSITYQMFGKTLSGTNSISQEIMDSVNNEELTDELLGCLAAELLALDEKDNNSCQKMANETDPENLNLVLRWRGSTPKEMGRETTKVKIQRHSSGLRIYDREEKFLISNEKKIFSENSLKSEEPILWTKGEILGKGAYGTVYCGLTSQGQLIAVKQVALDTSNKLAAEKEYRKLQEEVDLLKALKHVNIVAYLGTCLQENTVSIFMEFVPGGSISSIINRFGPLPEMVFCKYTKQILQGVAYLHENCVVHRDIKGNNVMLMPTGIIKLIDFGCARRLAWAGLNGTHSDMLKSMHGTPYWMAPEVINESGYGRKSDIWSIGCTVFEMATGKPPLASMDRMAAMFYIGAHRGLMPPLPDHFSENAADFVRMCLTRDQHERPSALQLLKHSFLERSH
The experiment in a line: Inhibition of human YSK4 (1019 to 1328 residues) expressed in mammalian system assessed as remaining enzyme activity at 1 uM by KINOMEScan assay relative to control.

The subject of data set [8] is Mus musculus. The experiment in a line: In vivo inhibition of pan Pim in SCID-bg mouse xenografted with human KMS-12-BM cells assessed as phosphorylation of BAD peptide at Serine 112 residue at 100 mg/kg, po qd measured at 1 hr post dose relative to control. Type of data set: functional. Also on record: scale not given: the % may be the effect or the level left.
The nature of data set [9]: Oral bioavailability in dog. Type of data set: ADME, organism-based, Canis lupus familiaris. The conditions noted are these: in vivo.
The next data set deals with KMS-12-BM. In words: Antitumor activity against human KMS-12-BM cells xenografted in SCID-bg mouse assessed as tumor growth inhibition at 100 mg/kg, po qd measured twice per week. Type of data set: functional. The conditions noted are these: read-out: TGI.
The subject of data set [10] is Mus musculus. The experiment in a line: In vivo inhibition of pan Pim in SCID-bg mouse xenografted with human KMS-12-BM cells assessed as phosphorylation of BAD peptide at Serine 112 residue at 10 mg/kg, po qd measured at 4 hrs post dose relative to control. Type of data set: functional. The arrangement: scale not given: the % may be the effect or the level left.

Data set [11] concerns the target T2, Mitogen-activated protein kinase 12 (Homo sapiens) (UniProt P53778).
T2 sequence (whole entry): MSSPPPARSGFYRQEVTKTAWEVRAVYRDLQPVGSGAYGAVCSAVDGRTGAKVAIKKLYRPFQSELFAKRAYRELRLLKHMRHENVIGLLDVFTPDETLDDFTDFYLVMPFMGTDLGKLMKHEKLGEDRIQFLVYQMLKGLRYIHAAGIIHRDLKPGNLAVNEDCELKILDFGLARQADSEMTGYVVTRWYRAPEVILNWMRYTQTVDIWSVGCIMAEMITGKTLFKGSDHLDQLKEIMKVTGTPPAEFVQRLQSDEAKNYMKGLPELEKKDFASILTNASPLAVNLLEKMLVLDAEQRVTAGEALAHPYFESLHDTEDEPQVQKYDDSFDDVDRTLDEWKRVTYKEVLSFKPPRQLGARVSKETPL
In words: Inhibition of full length human p38-gamma expressed in bacterial system assessed as remaining enzyme activity at 1 uM by KINOMEScan assay relative to control.

The target in data set [12] is Dual specificity tyrosine-phosphorylation-regulated kinase 1A (Homo sapiens) (UniProt Q13627). The experiment in a line: Inhibition of human DYRK1A (129 to 509 residues) expressed in mammalian system assessed as remaining enzyme activity at 1 uM by KINOMEScan assay relative to control.
Data set [13] concerns the target Casein kinase II subunit alpha (Homo sapiens) (UniProt P68400). The experiment in a line: Inhibition of full length human CSNK2A1 expressed in mammalian system assessed as remaining enzyme activity at 1 uM by KINOMEScan assay relative to control.

One may read the solubility as the dissolved amount per volume that the medium holds. One may read the bioavailability as dose-corrected exposure relative to a reference, in per cent.

Converted amounts (≈) assume the structure as drawn.

Casein kinase II subunit alpha (Homo sapiens), sequence (P68400 whole entry, looked up): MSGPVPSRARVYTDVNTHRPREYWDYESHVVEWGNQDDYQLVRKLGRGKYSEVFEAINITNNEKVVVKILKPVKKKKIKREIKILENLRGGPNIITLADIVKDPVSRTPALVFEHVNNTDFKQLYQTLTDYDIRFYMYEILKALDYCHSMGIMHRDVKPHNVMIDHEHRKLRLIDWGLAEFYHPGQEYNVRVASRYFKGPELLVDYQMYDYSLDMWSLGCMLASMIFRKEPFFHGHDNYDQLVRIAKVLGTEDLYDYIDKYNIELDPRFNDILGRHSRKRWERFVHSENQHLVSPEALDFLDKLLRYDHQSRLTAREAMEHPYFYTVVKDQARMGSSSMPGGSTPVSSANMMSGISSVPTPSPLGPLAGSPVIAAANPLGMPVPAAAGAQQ

Turning to `C[C@H]1NC(=O)c2cc(-c3cccc4c(=O)n(C)c(NC(C)(C)C)nc34)[nH]c21`, the Activity in the data set with Mus musculus [1] came to 37%; with Mus musculus [3] it was 10%; in the data set on Mus musculus [5], 60%; with Mus musculus [6] it was 60%; in data set [7], 0.4%; in the data set with Mus musculus [8] it was 61%. Moreover, the Activity with Mus musculus [10] amounted to 50%; in [11], 0.9%; in data set [12] it was 6%; in data set [13], 3.5%. The amount in solution in [2] (solubility at 1 h) came to 60 µM (≈ 21.9 µg/mL). Moreover, in data set [4], the Vd turned out to be 1 L/kg. The molecule also came in with a bioavailability in [9] of 44%. In addition, in the data set on KMS-12-BM, the inhibition in vivo at 100 mg/kg was determined as 95%.

The values are drawn from ChEMBL document CHEMBL4477213, “Discovery and Optimization of Quinazolinone-pyrrolopyrrolones as Potent and Orally Bioavailable Pan-Pim Kinase Inhibitors” (J Med Chem, 2016).
